The assay has as its system A549 cells. Put plainly: MTT cytotoxicity assay, A549. It counts as cell-based, human. As to conditions: read-out: IC50 A549, 24 h incubation. Summed up:
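MTT assay. Cells seeded at 2 × 10^4 per well. A549 and HeLa S3 were maintained in DMEM with 10% FBS, 2 mM L-glutamine and antibiotics at 37 °C, 5% CO2. Test compound in DMSO (0.5%) applied at 100–3.125 μM for 24 h. After a PBS wash, cells received fresh DMEM with MTT (5 mg/mL) for 3–4 h in the dark. DMSO was added and absorbance read at 570 nm. Inhibition % = (A−B)/A × 100 versus untreated control, and IC50 taken from viability–concentration curves.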

For orientation: IC50 means the midpoint of a concentration-inhibition curve. Consider `N.N.[Cl][Pt][Cl]` [cisplatin, reference compound], for which the 50% inhibitory concentration (IC50) amounted to 18 ± 3.1 µM.

The record behind these values is paper PMC6682138 (ACS Omega, 2019).
